NRP1-CendR mod – modulators of CendR peptide binding to NRP-1, primary screen, biochemical, fluorescence polarization, uHTS. FAM-RPARPAR peptide binding to NRP-1. Neuropilin-1 (Homo sapiens), O14786. hit rate 0.85% among 360,000. inhibition, % at 25 µM;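 active = inhibition or corrected inhibition above about 18%, plus a signal ratio from 0.5 to 1.5, limit read from the data, passing the limit was not always enough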
CaV13 ICDI inh – Primary screen for inhibitors of IQ motif and Ca2+-dependent inactivation inhibitor domain binding in CACNA1D, Förster resonance energy transfer in living cells, … | HEK cells, CFP/YFP FRET ICDI-IQ, plate reader, 10 min; percent FRET-ratio fall versus neutral wells | inhibition, % at 12.3 µM | hit rate 0.098% among 340,000;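 active = mean replicate inhibition of at least 30% and at least 1% of replicates passing that level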;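 note: 0% = median of the neutral control wells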
Arrestin-AP2 inh – inhibitors of beta-arrestin/AP2 binding, primary screen, biochemical, GPCR trafficking, flow cytometry. hit rate 0.31% among 340,000. inhibition, % at 10 µM. FITC-arrestin peptide / GST-AP2 beads; AP2 beta2 appendage carries R879A mutation. beta-arrestin 1 C-terminal peptide binding to AP2 beta2-adaptin appendage (human). AID 504490, 2011;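 active = inhibition above a set limit, near 3 SD of compounds lacking own fluorescence, cut at about 54% in these data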;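 note: plate controls were DMSO wells for no effect and 5 µM unlabelled arrestin peptide for full effect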
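system = GST-tagged AP2 beta2-adaptin appendage (R879A) on 4 µm glutathione beads | reagent = FITC-labelled arrestin peptide probe, 50 nM final | schedule = compound with beads 12 min RT, then probe 1 h RT | signal = HyperCyt-sampled flow cytometry, FL1 channel, ex 488/em 535 nm | read-out = percent response from loss of bead-bound FITC fluorescence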
FAS TE block – FAS thioesterase domain inhibitors, primary screen, biochemical, fluorescence intensity, uHTS | Fatty acid synthase (Homo sapiens), P49327 | recombinant FAS-TE, OMFH fluorogenic substrate, fluorescence endpoint | inhibition, % at 15 µM | hit rate 0.67% among 360,000 | AID 602261, 2012;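 active = compounds whose normalised, plate-corrected inhibition of enzyme fluorescence in the single-dose primary screen is 50% or more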;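 note: 0% = DMSO with enzyme and 100% = substrate without enzyme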
ADAM10 inh – human ADAM10 inhibitors, primary screen, biochemical, QFRET, HTS | Disintegrin and metalloproteinase domain-containing protein 10 (Homo sapiens), O14672 | recombinant ADAM10, EDANS/DABCYL FRET peptide cleavage, 3 h | inhibition, % at 7 µM | hit rate 0.62% among 370,000;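 active = inhibition above a per-campaign cutoff equal to the mean of compounds falling between control-based bounds plus 3 SD, cut at about 20% in these data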;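 note: 0% = DMSO wells while the 100% control is not disclosed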
ADAM17 inh – ADAM17 inhibitors, primary screen, biochemical, QFRET. inhibition, % at 6.95 µM. hit rate 0.83% among 370,000. AID 720648, 2013. recombinant ADAM17, EDANS/DABCYL FRET peptide cleavage. Disintegrin and metalloproteinase domain-containing protein 17 (Homo sapiens), P78536;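 active = inhibition above the mean of compounds lying between control limits plus 3 SD, set per campaign, cut at about 8.5% in these data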;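 note: 0% = DMSO-only wells as the low control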
Target sequence (P78536 215-824 limits assumed): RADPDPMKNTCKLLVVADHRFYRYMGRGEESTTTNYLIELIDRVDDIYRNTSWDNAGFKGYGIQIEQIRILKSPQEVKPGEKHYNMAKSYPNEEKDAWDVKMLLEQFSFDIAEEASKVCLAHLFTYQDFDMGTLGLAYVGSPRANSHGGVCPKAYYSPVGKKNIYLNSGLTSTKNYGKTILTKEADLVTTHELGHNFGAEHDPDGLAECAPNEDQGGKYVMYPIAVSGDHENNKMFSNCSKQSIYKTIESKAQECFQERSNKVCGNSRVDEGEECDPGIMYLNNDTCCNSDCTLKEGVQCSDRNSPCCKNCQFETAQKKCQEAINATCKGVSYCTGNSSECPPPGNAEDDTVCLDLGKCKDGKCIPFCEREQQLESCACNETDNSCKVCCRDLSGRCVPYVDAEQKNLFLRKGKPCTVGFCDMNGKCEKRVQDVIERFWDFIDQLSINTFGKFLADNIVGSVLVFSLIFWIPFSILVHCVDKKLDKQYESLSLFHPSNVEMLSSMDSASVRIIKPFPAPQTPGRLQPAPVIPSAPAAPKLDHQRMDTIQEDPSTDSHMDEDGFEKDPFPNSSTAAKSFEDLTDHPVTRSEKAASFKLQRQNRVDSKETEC
ADAM10 confirm – human ADAM10 inhibitors, confirmation, biochemical, QFRET, triplicate; shares compounds with ADAM10 inh; ADAM10 QFRET peptide cleavage, EDANS fluorescence; inhibition, % at 6.95 µM; hit rate 1% among 2,100;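 active = inhibition above about 20% chosen separately for each screening run, limit read from the data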;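 note: 0% = DMSO wells and 100% = marimastat wells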
ADAM17 counter – ADAM17 inhibitors, counter-screen for ADAM10 exosite inhibitor project, biochemical, QFRET, high throughput; ADAM17 QFRET peptide cleavage, EDANS fluorescence; shares compounds with ADAM10 inh; inhibition, % at 6.95 µM; hit rate 0.5% among 2,100;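 active = mean triplicate inhibition above the solvent-only control wells' mean plus 3 SD, cut at about 12% in these data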;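 note: 0% = DMSO wells and 100% = marimastat wells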
ADAM10 ctr – ADAM10 inhibitors, counter-screen for ADAM17 exosite inhibitor project, biochemical, FRET, human ADAM10; shares compounds with ADAM17 inh; recombinant ADAM10, EDANS/DABCYL FRET peptide cleavage, 3 h; inhibition, % at 6.95 µM; hit rate 47% among 2,900;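 active = mean inhibition over the triplicate runs exceeds the activity threshold set in the earlier primary screen, cut at about 20% in these data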;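 note: 0% = DMSO wells and 100% = marimastat wells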
ADAM17 confirm – ADAM17 inhibitors, hit retest, confirmation, biochemical, QFRET peptide cleavage | inhibition, % at 6.95 µM | hit rate 65% among 2,900 | AID 743257, 2014 | recombinant ADAM17, EDANS/DABCYL QFRET peptide cleavage | shares compounds with ADAM17 inh;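 active = mean inhibition across replicates above the hit cutoff set in the primary screen, cut at about 8.5% in these data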;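 note: 0% = DMSO wells and 100% = marimastat wells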
* marks the source's active call; other numbers are inactive results; / = no result shown. Compounds with a hit are over-represented: about 2.9% of the library has one in this group of screens.

SMILES	NRP1-CendR mod	CaV13 ICDI inh	Arrestin-AP2 inh	FAS TE block	ADAM10 inh	ADAM17 inh	ADAM10 confirm	ADAM17 counter	ADAM10 ctr	ADAM17 confirm
CCO[C@H]1OC(C(=O)NCc2ccccc2)=C[C@@H](c2ccc(C(F)(F)F)cc2)[C@@H]1CCCO	15	-11	0	26	22*	2	-1	0	/	/
C=CCC[C@@H](Cc1ccc(F)cc1)C(=O)OC[C@@H](NC(=O)[C@@H](CC=C)CC(=O)N(CCO)Cc1ccccc1)c1ccccc1	1	-7	-2	20	47*	26*	7	3	44*	22*
CCOC(=O)C1=C(O)/C(=C\c2sccc2C)N=C1C	7	-4	-13	-5	12	3	/	/	/	/
Cc1cccc(Oc2cc(NC(=O)c3ccccc3)cc([N+](=O)[O-])c2)c1	1	-2	4	35	22*	9.0*	7	2	17	12*
Cc1ccc(NC(=O)C(OC(=O)c2ccc(NC(N)=O)cc2)c2ccccc2)cc1Cl (centres undefined)	-8	-3	0	38	32*	18*	7	2	11	9.7*
O=C(C(=Cc1ccc(F)cc1)C(=O)c1ccccc1)c1ccccc1	-10	-10	/	7	-9	1	/	/	/	/
C=CCC[C@@H](Cc1ccc(F)cc1)C(=O)OC[C@@H](NC(=O)[C@H](CC=C)CC(=O)N(CCO)Cc1ccccc1)c1ccccc1	4	-4	3	21	27*	11*	11	4	36*	20*
CN(C)C(CNC(=O)c1cc2ccccc2o1)c1ccco1 (centres undefined)	5	-14	-3	-9	-5	-1	/	/	/	/
C[C@@H]1CCCCO[C@@H](CN(C)C(=O)CCC(F)(F)F)[C@@H](C)CN([C@H](C)CO)C(=O)c2cc(NS(=O)(=O)c3cccs3)ccc2O1	/	-6	/	/	7	3	/	/	/	/
Cc1ccc(-c2csc(NC(=O)Cn3cnc4c3c(=O)n(C)c(=O)n4C)n2)cc1C	-8	-4	5	-5	-8	-2	/	/	/	/
CC[C@H](C)[C@H]1CNC(=O)C(=O)N1CC1CCN(CC(C)C)CC1	/	-4	/	/	-7	-1	/	/	/	/
CCn1c(COc2ccc(Cl)cc2)nnc1SCC(=O)Nc1ccc(Oc2ccccc2)cc1	/	/	/	/	-5	0	/	/	/	/
COc1cc(/C=C2\SC(=S)N(Nc3ncc(C(F)(F)F)cc3Cl)C2=O)ccc1O	-212	-5	4	21	34*	12*	4	1	35*	19*
CN1C=CC(C(C(N)=O)c2ccccc2)c2ccccc21 (centres undefined)	3	-9	/	-3	-17	-2	/	/	/	/
CCCn1c(SCC(=O)N2c3ccccc3Sc3ccccc32)nc2ccccc21	8	-15	-2	46	26*	10*	3	0	17	11*

Screens (PubChem)
